Only some compounds are listed: those with a hit (about 1.5% of all), similar ones and a draw of the others.
ABCG2 block: ABCG2 efflux pump inhibitors, primary screen, multiplex with ABCB1, IgMXP3 cells, flow cytometry; Broad substrate specificity ATP-binding cassette transporter ABCG2 (Homo sapiens), Q9UNQ0; inhibition, % at 6.6 µM; actives 0.1% (n = 190,000); JC-1 efflux;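 active = inhibition above 80%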;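 also: 0% = DMSO and 100% = nicardipine control wells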
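Assay system – ABCG2 IgMXP3 and barcoded ABCB1 CCRF-Adr cell mix · Input – 3 million cells/mL in well · Reagent – JC-1 fluorescent substrate · Compound – single test compound dose, 6.6 µM final · Timing – 10 min exposure at 25 °C with rotation, no wash · Detection – flow cytometry of retained JC-1 fluorescence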
ABCB1 block: ABCB1 efflux pump inhibitors, primary screen, cell-based, multiplex, flow cytometry, ABCG2 counter-screen; CCRF-Adr cells, JC-1 efflux; inhibition, % at 6.6 µM; actives 0.067% (n = 190,000); AID 1326, 2008; in the data active = inhibition above about 40%;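 also: 0% = vehicle and 100% = reference inhibitor; higher value means more JC-1 retained so stronger ABCB1 efflux block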
RBBP9 inhibitor: human RBBP9 inhibitors, primary screen, biochemical, fluorescence polarization, FP-Rh probe, HTS; Serine hydrolase RBBP9 (Homo sapiens), O75884; recombinant RBBP9; inhibition, % at 7.94 µM; actives 0.2% (n = 220,000); AID 1515, 2009;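 active = inhibition above the campaign mean of all tested compounds plus 3 SD, cut at about 14% in these data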;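 also: plate controls were DMSO wells with RBBP9 for no effect and wells lacking RBBP9 protein for full effect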
Target sequence (O75884 whole entry, looked up): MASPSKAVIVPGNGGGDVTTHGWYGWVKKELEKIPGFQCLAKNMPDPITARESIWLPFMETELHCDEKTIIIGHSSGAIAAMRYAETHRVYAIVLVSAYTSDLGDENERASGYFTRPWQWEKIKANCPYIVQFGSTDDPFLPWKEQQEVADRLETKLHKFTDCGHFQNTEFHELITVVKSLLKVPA
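Test system: recombinant human RBBP9. Quantity: 2.5 µM RBBP9 dispensing solution, before mixing. Detection: FP readout at 525/598 nm. Reagent: Serine-hydrolase probe FP-Rh, 375 nM pre-mixing. Measure: % inhibition. Control set: DMSO-treated enzyme wells and wells lacking RBBP9. Buffer or medium: Tris-NaCl-Pluronic buffer, pH 8.0. Times: preincubation 30 min plus labeling 45 min at 25 °C.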
PGE2 EP2 inh: human EP2 receptor antagonists, primary screen, TR-FRET cAMP, C6 glioma cells. C6 glioma cells expressing human EP2; cells stimulated with saturating PGE2. inhibition, % at 25 µM. Prostaglandin E2 receptor EP2 subtype (Homo sapiens), P43116. actives 0.52% (n = 260,000);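 active = percent inhibition above 40 after rounding to a whole number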;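 also: rat C6 glioma host cells with rolipram phosphodiesterase inhibitor present; the protocol text gives 20 µM as final concentration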
EP2 mod: EP2 receptor modulators, cAMP readout, primary screen, cell-based, HTRF cAMP, PGE2 stimulation. Prostaglandin E2 receptor EP2 subtype (Homo sapiens), P43116. EP2-expressing cells, cAMP HTRF FRET, PGE2 co-stimulation. induction, % at 25 µM. actives 0.83% (n = 260,000);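 active = compounds whose cAMP rise, as percent of the full-agonist control response, exceeds 60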;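 also: rat C6 glioma line stably carrying human EP2 under a CMV promoter; the protocol text gives 20 µM as final concentration; 100% = response of wells given 1 µM PGE2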
ABCB1 single pt: ABCB1 efflux pump inhibitors, confirmation, cell-based, single point, ABCG2 counter-screen; CCRF-Adr cells, JC-1 efflux, flow cytometry; inhibition, % at 6.6 µM; shares compounds with ABCG2 block; actives 7% (n = 270); AID 1451, 2008;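 active = inhibition of pump activity above 50%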;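 also: 0% = DMSO and 100% = nicardipine full pump inhibition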
ABCG2 confirm: ABCG2 efflux pump inhibitors, confirmation, single point, IgMXP3 cells, ABCB1 counter-screen paired; shares compounds with ABCG2 block; JC-1 efflux, flow cytometry; AID 1453, 2008; inhibition, % at 6.6 µM; actives 6% (n = 270);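 active = inhibition above 50%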;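 also: 0% = DMSO wells and 100% = nicardipine pump inhibitor wells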
IgMXP3 autofluor: compound autofluorescence in ABCG2-expressing IgMXP3 cells, confirmation, artefact control for ABC transporter inhibitor project, cell-based, 488/530 nm, flow cytometry. AID 1480, 2009. compound autofluorescence 488/530 nm; hits give high values. actives 30% (n = 270). shares compounds with ABCG2 block. fluorescence at 6.6 µM;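 active = fluorescence in ABCG2-expressing cells above the plate's control-well mean plus 3 SD, cut at about 15 in these data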;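 also: median cell fluorescence with compound minus that of DMSO-treated control cells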
CCRF autofluor: compound autofluorescence in ABCB1-expressing CCRF-Adr cells, confirmation, artefact control for ABC transporter inhibitor project, cell-based, 488/530 nm, flow cytometry; shares compounds with ABCG2 block; compound autofluorescence 488/530 nm; hits give high values; fluorescence at 6.6 µM; actives 30% (n = 270); AID 1483, 2009;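 active = fluorescence beyond the plate control mean plus 3 SD, with a fluorescence-to-maximum score over 2, cut at about 25 in these data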
Starred values were filed as active, the others as inactive; x = no result shown; + = active, no number.

SMILES	ABCG2 block	ABCB1 block	RBBP9 inhibitor	PGE2 EP2 inh	EP2 mod	ABCB1 single pt	ABCG2 confirm	IgMXP3 autofluor	CCRF autofluor
CC[n+]1c(/C=C/c2c[nH]c3ccccc23)ccc2cc(C)ccc21	84*	23	-23	15	-80	2	-59	194*	62*
Cc1ccc(CSc2ncnc3c2cnn3Cc2ccccc2)cc1	6	1	-2	2	43	x	x	x	x
N#C/C(=C/c1ccc(N2CCCCC2)o1)C(=O)Nc1ccc(Cl)cc1	82*	45*	-3	1	14	-48	-66	171*	118*
CCOC(=O)c1c(C)nc(SC)c(C#N)c1-c1ccccc1	85*	0	-11	5	40	1	13	-0.29	0.56
COc1ccccc1OCCOc1ccc(C(=O)c2ccccc2)cc1	87*	5	2	6	-39	-11	31	52*	82*
CCCCN1/C(=C/c2ccc3ccccc3[n+]2CC)Sc2ccccc21	121*	20	-3	12	-66	73*	8	256*	337*
Cc1ccccc1-n1c(SCC(=O)Nc2ccccc2)nc2nc3c(cc2c1=O)CCCC3	36	46*	-9	9	-8	48	23	0.71	91*
O=[N+]([O-])c1ccc(N2CCN(c3ccccc3F)CC2)c(S(=O)(=O)N2CCOCC2)c1	x	x	-7	7	-6	1	5	-1.3	0.76
O=C(CN1CCC(C(=O)c2ccccc2)CC1)Nc1ccccc1N1CCOCC1	x	x	x	12	-17	x	x	x	x
COc1cccc(NC(=O)Nc2ccc(Cc3ccncc3)cc2)c1	1	0	-12	8	-41	x	x	x	x
O=C(Cc1ccccc1)Nc1cc(Cl)ccc1Sc1ccccc1	89*	5	-11	5	57	4	8	-1.7	4.7
CCC(C(=O)Nc1ccc2c(c1)n(CC)c(=O)n2CC)n1cnc2ccccc21 (configuration not stated)	x	x	x	4	-8	x	x	x	x
CC(=O)OCCCNc1cc(Sc2ccc(C)cc2)c2nonc2c1[N+](=O)[O-]	1	0	-9	5	6	x	x	x	x
Cc1ccccc1CN(Cc1ccccc1OCC(=O)O)C1CC(C)(C)NC(C)(C)C1	x	x	x	10	-9	x	x	x	x
CN(C)C(=O)Cn1nc(C(c2ccccc2)c2ccccc2)oc1=O	x	x	x	x	-16	x	x	x	x
N#CC(C#N)=C1C=C2C=C(N3CCCCC3)CCC2CC1 (configuration not stated)	51	170*	-1	4	1	62*	62*	17*	67*
CCCCN(C)C1=CC2=CC(=C(C#N)C#N)CCC2CC1 (configuration not stated)	85*	+	-8	16	3	164*	49	44*	232*
OC1(c2ccc(F)cc2)CCN(Cc2ccccc2OCCN2CCOCC2)CC1	x	x	x	2	-8	x	x	x	x
CCC(NC(=O)CCl)c1ccc(C)cc1 (configuration not stated)	72	6	-2	9	1	3	0	-0.84	2.7
Cc1cc(NC(=O)C(C)C)n(-c2nc3ccccc3s2)n1	81*	4	-5	7	5	0	30	3.2	10
